Reference: ChEMBL document CHEMBL1148841, “Synthesis, structural revision, and antioxidant activities of antimutagenic homoisoflavonoids from Hoffmanosseggia intricata” (Bioorg Med Chem Lett, 2007)

Key:
[1] = Antioxidant activity assessed as superoxide scavenging activity by NBT reduction assay; type: functional
Outline: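 Superoxide radicals produced in vitro by a non-enzymatic system; scavenging followed by nitro blue tetrazolium photoreduction, read spectrophotometrically at 560 nm; activity given as the concentration giving 50% inhibition (IC50).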

[2] = tested on: Radical scavenging activity; test: Antioxidant activity assessed as DPPH free radical scavenging activity; type: functional
Outline: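 Scavenging measured as reduction of the coloured DPPH (1,1-diphenyl-2-picrylhydrazyl) radical in methanolic solution; activity given as IC50.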

| SMILES | IC50 [1] | IC50 [2] |
| --- | --- | --- |
| COc1ccc(/C=C2\COc3c(ccc(O)c3O)C2=O)cc1 [INTRICATINOL] | 30.1 µM | 10.1 µM |
| O=C1O[C@H]([C@@H](O)CO)C(O)=C1O [ASCORBIC ACID] | 852 µM | 25.1 µM |
| COc1ccc(O)c(C(C)(C)C)c1.COc1ccc(O)cc1C(C)(C)C [BUTYLATED HYDROXYANISOLE] | 966 µM | 34 µM |
| O=C1/C(=C/c2ccc(O)c(O)c2)COc2c1ccc(O)c2O | 8.5 µM | 4.5 µM |
| O=C1/C(=C/c2ccc(O)cc2)COc2c1ccc(O)c2O | 26.5 µM | 8.3 µM |
| COc1ccc(/C=C2\COc3c(ccc(OC)c3O)C2=O)cc1 [INTRICATIN] | > 200 µM | > 200 µM |
